Source: PMC12415690 (RSC Advances, 2025)
Values after ≈ are worked out from the molar mass of the structure shown. Like-named read-outs stand apart in the source and are kept apart here.

Key:
[1] = system: M. tuberculosis H37Rv strain (ATCC 27294); assay: Antitubercular activity, microplate Alamar Blue assay; format: cell-based; settings: Mycobacterium tuberculosis, ATCC27294|H37RV, read-out: MIC μM
S. aureus (ATCC 23235) = assay: Antibacterial zone of inhibition; format: cell-based; settings: Staphylococcus aureus, ATCC23235, read-out: Zone of inhibition in mm, S. aureus (ATCC 23235)
Outline: (§1)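 Sterilised nutrient agar, […], was seeded with 18–24 h bacterial subcultures, mixed and poured into Petri dishes. Once the agar set, 6 mm wells were cut with a sterile cork borer and filled with test compound dissolved in DMSO at 100 μg mL−1. Plates were incubated at 37 °C for 24–48 h, and inhibition zones around each well were measured in mm. Ciprofloxacin was the reference standard.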

[2] = system: P. aeruginosa (ATCC 27853); assay: Antibacterial zone of inhibition; format: cell-based; settings: Pseudomonas aeruginosa, ATCC27853, read-out: Zone of inhibition in mm, P. aeruginosa (ATCC 27853)
Outline: as §1

E. coli (ATCC 25922) = assay: Antibacterial zone of inhibition; format: cell-based; settings: Escherichia coli, ATCC25922, read-out: Zone of inhibition in mm, E. coli (ATCC 25922)
Outline: as §1

B. subtilis (ATCC 6051) = assay: Antibacterial zone of inhibition; format: cell-based, Bacillus subtilis; settings: 100 μg mL^−1; for zone of inhibition at 100 µg/mL: Bacillus subtilis, ATCC6051, read-out: Zone of inhibition in mm, B. subtilis (ATCC 6051), Gram positive
Outline: as §1

M.tb H37Rv = settings: cited from earlier work
[3] = system: dormant M. tuberculosis H37Ra; settings: cited from earlier work
[4] = system: Mycobacterium tuberculosis; settings: cited from earlier work

Question: Which MIC [1] does the source give for `CCOC(=O)c1sc(N/N=C/c2c(-c3ccc(OC)cc3)nc3ncccn23)nc1C` [Compound K2, Ethyl(E)-2-(2-((2-(4-methoxyphenyl)imidazo[1,2-a]pyrimidin-3-yl)methylene)hydrazineyl)-4-methylthiazole-5-carboxylate] here?
Answer: 3.66 µM (≈ 1.6 µg/mL)

Question: And the zone of inhibition at 100 µg/mL (S. aureus (ATCC 23235))?
Answer: 15 mm

Question: What about the zone of inhibition at 100 µg/mL [2] of the same compound?
Answer: 18 mm

Question: And the zone of inhibition at 100 µg/mL (E. coli (ATCC 25922))?
Answer: 18 mm

Question: And the zone of inhibition at 100 µg/mL (B. subtilis (ATCC 6051))?
Answer: 15 to 20 mm

Question: What about the “Zone of inhibition in mm, B. subtilis (ATCC 6051)” value (B. subtilis (ATCC 6051); Gram positive) of the same compound?
Answer: 15 mm

Question: And the “Cytotoxicity in VERO cells” value (VERO cell lines)?
Answer: non-toxic profiles

Question: For `CCOC(=O)c1sc(N/N=C(\C)c2ccccn2)nc1C` [(E)-ethyl 4-methyl-(2-(1-(pyridin-2-yl)ethylidene)hydrazinyl)thiazole-5-carboxylate], which MIC (M.tb H37Rv; M.tb H37Rv) is on record?
Answer: 12.5 µM

Question: For `CCOC(=O)c1nc(-c2ccc(C#N)cc2)sc1C1CCCCC1` [ethyl 2-(4-cyanophenyl)-5-cyclohexylthiazole-4-carboxylate], which MIC (M.tb H37Rv; H37Rv strain) is on record?
Answer: 2.1 µg/mL

Question: What about the “inhibition against dormant M. tuberculosis H37Ra” value [3] of the same compound?
Answer: 91%

Question: Which MIC [1] does the source give for `CCOC(=O)c1sc(N/N=C/c2c(-c3ccc(F)cc3)nc3ncccn23)nc1C` [Compound K3, Ethyl(E)-2-(2-((2-(4-fluorophenyl)imidazo[1,2-a]pyrimidin-3-yl)methylene)hydrazineyl)-4-methylthiazole-5-carboxylate] here?
Answer: 3.77 µM (≈ 1.6 µg/mL)

Question: What about the zone of inhibition at 100 µg/mL (S. aureus (ATCC 23235)) of the same compound?
Answer: 17 mm

Question: What about the zone of inhibition at 100 µg/mL [2] of the same compound?
Answer: 11 mm

Question: And the zone of inhibition at 100 µg/mL (E. coli (ATCC 25922))?
Answer: 20 mm

Question: What about the zone of inhibition at 100 µg/mL (B. subtilis (ATCC 6051)) of the same compound?
Answer: 13 mm

Question: What about the “Cytotoxicity in VERO cells” value (VERO cell lines) of the same compound?
Answer: non-toxic profiles

Question: Which MIC ([4]; thiazole-thiadiazole hybrids) does the source give for `Cc1csc(C(C)(O)c2nnc(Nc3cccc(Br)n3)s2)n1` (stereo not drawn) [1-(5-((6-bromopyridin-2-yl)amino)-1,3,4-thiadiazol-2-yl)-1-(4-methylthiazol-2-yl)ethanol] here?
Answer: 1 µM

Question: For `O=[N+]([O-])c1ccc(-c2csc(N/N=C/C=C(\Cl)c3ccc(Cl)cc3)n2)cc1` [2-((E)-2-((Z)-3-chloro-3-(4-chlorophenyl)allylidene)hydrazinyl)-4-(4-nitrophenyl)thiazole], which MIC ([4]; (E)-2-(2-allylidenehydrazinyl)thiazole derivatives) is on record?
Answer: 6.5 µg/mL

Question: With `CCOC(=O)c1sc(N/N=C/c2ccccc2O)nc1C` [(E)-ethyl 2-(2-(2-hydroxybenzylidene)hydrazinyl-4-methylthiazole-5-carboxylate] as the compound, how does the MIC (M.tb H37Rv; M.tb H37Rv) read?
Answer: 25 µM

Question: Which MIC [1] does the source give for `CCOC(=O)c1sc(N/N=C/c2c(-c3ccc(Cl)cc3)nc3ncccn23)nc1C` [Compound K4, Ethyl(E)-2-(2-((2-(4-chlorophenyl)imidazo[1,2-a]pyrimidin-3-yl)methylene)hydrazineyl)-4-methylthiazole-5-carboxylate] here?
Answer: 14.2 µM (≈ 6.26 µg/mL)

Question: What about the zone of inhibition at 100 µg/mL (S. aureus (ATCC 23235)) of the same compound?
Answer: 13 mm

Question: And the zone of inhibition at 100 µg/mL [2]?
Answer: 11 mm

Question: And the zone of inhibition at 100 µg/mL (E. coli (ATCC 25922))?
Answer: 20 mm

Question: What about the zone of inhibition at 100 µg/mL (B. subtilis (ATCC 6051)) of the same compound?
Answer: 14 mm
